Data: ChEMBL document CHEMBL4325934, “Discovery of 12-Thiazole Abietanes as Selective Inhibitors of the Human Metabolic Serine Hydrolase hABHD16A” (ACS Med Chem Lett, 2018)
pIC50: −log10 of the molar value. The source made the active and inactive calls. No cut-off for these calls is given here.

Key:
[1] = biological target: T1, ABHD12 (lysophosphatidylserine lipase) (Homo sapiens, UniProt Q8N2K0); assay: Inhibition of human ABHD12 expressed in HEK293 cells assessed as residual activity at 10 uM preincubated for 30 mins followed by 1-AG substrate addition and measured after 90 to 120 mins by fluorometric assay relative to control; assay type: cell-based; settings: HEK293 cells that express human ABHD12, probe 1-AG, read-out: Activity
T1 sequence (Q8N2K0 whole entry): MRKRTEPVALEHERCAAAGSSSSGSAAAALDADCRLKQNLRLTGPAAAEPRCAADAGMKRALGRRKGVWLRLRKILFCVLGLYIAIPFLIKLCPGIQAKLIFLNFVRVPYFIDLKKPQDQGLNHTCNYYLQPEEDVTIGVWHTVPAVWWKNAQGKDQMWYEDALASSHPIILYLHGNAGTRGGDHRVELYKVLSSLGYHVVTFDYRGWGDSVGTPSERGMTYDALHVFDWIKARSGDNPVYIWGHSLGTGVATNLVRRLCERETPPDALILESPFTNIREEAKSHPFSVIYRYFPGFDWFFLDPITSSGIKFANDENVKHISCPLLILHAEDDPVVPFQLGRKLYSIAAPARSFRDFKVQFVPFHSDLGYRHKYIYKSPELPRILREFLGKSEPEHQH
Procedure, shortened: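 Screened at 10 µM in lysates of HEK293 cells overexpressing human ABHD12, given as remaining hydrolase activity relative to control (mean ± SD, n=2-3).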

[2] = biological target: T2, Phosphatidylserine lipase ABHD16A (Homo sapiens) (UniProt O95870); assay: Inhibition of human ABHD16A expressed in HEK293 cells assessed as residual activity at 10 uM preincubated for 30 mins followed by 1-LG substrate addition and measured after 90 to 120 mins by fluorometric assay relative to control; assay type: cell-based
T2 sequence (whole entry): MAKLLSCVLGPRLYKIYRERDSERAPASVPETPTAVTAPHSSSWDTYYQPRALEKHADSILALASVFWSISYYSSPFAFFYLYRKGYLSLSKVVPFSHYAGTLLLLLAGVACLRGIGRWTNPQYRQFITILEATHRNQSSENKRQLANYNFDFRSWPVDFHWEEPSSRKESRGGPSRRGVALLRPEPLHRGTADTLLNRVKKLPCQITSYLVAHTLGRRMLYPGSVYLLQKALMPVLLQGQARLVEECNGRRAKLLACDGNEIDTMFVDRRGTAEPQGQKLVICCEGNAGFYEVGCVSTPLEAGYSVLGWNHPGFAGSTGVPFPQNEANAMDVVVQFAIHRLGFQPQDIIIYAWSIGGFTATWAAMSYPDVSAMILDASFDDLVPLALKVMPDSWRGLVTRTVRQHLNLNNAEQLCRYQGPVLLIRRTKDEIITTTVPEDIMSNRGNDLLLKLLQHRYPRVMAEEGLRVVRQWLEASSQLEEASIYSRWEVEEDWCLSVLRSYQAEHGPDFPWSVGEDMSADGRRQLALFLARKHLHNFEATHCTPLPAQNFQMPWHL
Procedure, shortened: (§1)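 Lysates of HEK293 cells transiently overexpressing human ABHD16A were pretreated 30 min with DMSO (control) or inhibitor, then 1-LG substrate was added (25 µM final), and liberated glycerol was measured. The single-concentration screen was at 10 µM, reported as % control activity (mean ± SD, n=2-3). Dose-responses used four concentrations (0.1-100 µM), duplicate wells, two independent experiments.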

[3] = biological target: T3, Phosphatidylserine lipase ABHD16A (Rattus norvegicus) (UniProt Q6MG55); assay: Inhibition of TAMRA-FP binding to ABHD16A in rat cerebellar membranes at 10 uM preincubated for 1 hr followed by TAMRA-FP addition measured after 1 hr by fluorescence based ABPP analysis; assay type: cell membranes; settings: Cerebellum, Membrane
T3 sequence (whole entry): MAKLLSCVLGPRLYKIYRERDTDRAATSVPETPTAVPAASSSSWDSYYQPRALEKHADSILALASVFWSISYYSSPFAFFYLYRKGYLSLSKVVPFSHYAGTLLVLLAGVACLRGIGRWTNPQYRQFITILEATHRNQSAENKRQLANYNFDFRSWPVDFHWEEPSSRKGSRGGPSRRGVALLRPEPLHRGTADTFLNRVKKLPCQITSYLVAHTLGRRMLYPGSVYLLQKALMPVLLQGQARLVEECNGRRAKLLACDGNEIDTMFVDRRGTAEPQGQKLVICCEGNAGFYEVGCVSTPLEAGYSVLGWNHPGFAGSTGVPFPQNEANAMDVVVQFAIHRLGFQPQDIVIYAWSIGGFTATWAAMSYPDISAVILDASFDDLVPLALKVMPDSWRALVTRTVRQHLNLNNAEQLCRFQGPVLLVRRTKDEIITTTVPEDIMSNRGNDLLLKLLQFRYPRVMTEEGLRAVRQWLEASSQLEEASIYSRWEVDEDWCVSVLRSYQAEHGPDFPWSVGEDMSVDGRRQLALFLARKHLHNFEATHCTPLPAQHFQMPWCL

[4] = biological target: T3, Phosphatidylserine lipase ABHD16A (Rattus norvegicus); assay: Inhibition of TAMRA-FP binding to ABHD16A in rat cerebellar membranes preincubated for 1 hr followed by TAMRA-FP addition measured after 1 hr by fluorescence based ABPP analysis; assay type: cell membranes; settings: Cerebellum, Membrane
Procedure, shortened: (§2)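 Competitive ABPP in rat cerebellar membrane proteome: the proteome was pretreated with inhibitor, then labelled with the TAMRA-FP probe, and loss of band labelling was read by fluorescence. Reversible test inhibitors were used at 20 and 200 µM.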

[5] = biological target: T2, Phosphatidylserine lipase ABHD16A (Homo sapiens); assay: Inhibition of human ABHD16A expressed in HEK293 cells assessed as residual activity at 100 uM preincubated for 30 mins followed by 1-LG substrate addition and measured after 90 to 120 mins by fluorometric assay relative to control; assay type: cell-based; procedure, shortened: as §1
[6] = biological target: T4, Phosphatidylserine lipase ABHD16A (Homo sapiens, UniProt O95870); assay: Reversible inhibition of human ABHD16A expressed in HEK293 cells preincubated for 30 mins followed by 40 fold compound dilution and subsequent 1-LG substrate addition and measured at 30 mins time interval for 120 mins by fluorometric assay; assay type: cell-based
T4 sequence (O95870 whole entry): T2 sequence (whole entry)
Procedure, shortened: (§3)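 Reversibility test: hABHD16A-HEK293 lysate treated with inhibitor was rapidly diluted 40-fold before substrate addition. Inhibitor range extended up to 1 mM, and potency was compared with the routine assay (30 min pretreatment, 1-LG hydrolysis, glycerol read-out). Mean ± SD from two independent experiments.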

[7] = biological target: T4, Phosphatidylserine lipase ABHD16A; assay: Inhibition of human ABHD16A expressed in HEK293 cells preincubated for 30 mins followed by 1-LG substrate addition and measured after 90 to 120 mins by fluorometric assay; assay type: cell-based; procedure, shortened: as §1
[8] = biological target: T2, Phosphatidylserine lipase ABHD16A (Homo sapiens); assay: Ratio of IC50 for reversible inhibition of human ABHD16A expressed in HEK293 cells to IC50 for inhibition of human ABHD16A expressed in HEK293 cells; assay type: cell-based; procedure, shortened: as §3
[9] = biological target: Acyl-protein thioesterase 1 (Rattus norvegicus) (UniProt P70470); assay: Binding affinity to LYPLA1 in rat cerebellar membranes at 10 uM measured after 1 hr by fluorescence based ABPP analysis; assay type: cell membranes; settings: Cerebellum, Membrane
[10] = biological target: Acyl-protein thioesterase 2 (Rattus norvegicus) (UniProt Q9QYL8); assay: Binding affinity to LYPLA2 in rat cerebellar membranes at 10 uM measured after 1 hr by fluorescence based ABPP analysis; assay type: cell membranes; settings: Cerebellum, Membrane; procedure, shortened: as §2
[11] = biological target: T2, Phosphatidylserine lipase ABHD16A (Homo sapiens); assay: Potency index, ratio of tetrahydrolipstatin IC50 to compound IC50 for inhibition of ABHD16A (unknown origin)

Sequence of Acyl-protein thioesterase 1 (Rattus norvegicus) (P70470 whole entry): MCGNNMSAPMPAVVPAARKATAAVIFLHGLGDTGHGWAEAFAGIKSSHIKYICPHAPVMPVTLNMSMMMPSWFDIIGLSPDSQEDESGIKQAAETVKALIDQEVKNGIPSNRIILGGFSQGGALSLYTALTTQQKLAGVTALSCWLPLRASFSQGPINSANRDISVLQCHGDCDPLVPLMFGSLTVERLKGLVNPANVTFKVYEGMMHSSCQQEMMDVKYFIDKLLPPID
Sequence of Acyl-protein thioesterase 2 (Rattus norvegicus) (Q9QYL8 whole entry): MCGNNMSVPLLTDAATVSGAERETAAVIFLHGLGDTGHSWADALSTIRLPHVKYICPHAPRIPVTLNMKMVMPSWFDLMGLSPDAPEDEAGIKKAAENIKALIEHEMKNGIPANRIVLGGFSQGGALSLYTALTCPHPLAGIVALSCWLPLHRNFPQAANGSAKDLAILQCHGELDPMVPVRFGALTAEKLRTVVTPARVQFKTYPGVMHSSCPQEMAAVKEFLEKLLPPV

## COC(=O)[C@]1(C)CCC[C@]2(C)c3cc(-c4csc(C)[n+]4C)c(C(C)C)cc3CC[C@@H]12
[1]
  activity at 10 µM: 92.8%
[2]
  Activity: 82.7%

## CCCCCCCCCCC[C@@H](C[C@@H]1OC(=O)[C@H]1CCCCCC)OC(=O)[C@H](CC(C)C)NC=O
[3]
  inhibition: Active

## CC(C)c1cc2c(cc1-c1csc(N)n1)[C@@]1(C)CCC[C@@](C)(C(N)=O)[C@@H]1CC2
[1]
  activity at 10 µM: 96.9%
[2]
  Activity: 80%

## COC(=O)[C@]1(C)CCC[C@]2(C)c3cc(-c4csc[n+]4C)c(C(C)C)cc3CC[C@@H]12
[1]
  activity at 10 µM: 91.1%
[2]
  Activity: 80.1%

## Cc1nc(-c2cc3c(cc2C(C)C)CC[C@H]2[C@](C)(C(=O)O)CCC[C@]32C)cs1
[1]
  activity at 10 µM: 102%
[2]
  Activity: 98.4%

## CC(C)c1cc2c(cc1-c1cscn1)[C@@]1(C)CCC[C@@](C)(C(=O)OCCO)[C@@H]1CC2
[1]
  activity at 10 µM: 77.8%
[2]
  Activity: 62.9%

## Cc1nc(-c2cc3c(cc2C(C)C)CC[C@H]2[C@](C)(C(N)=O)CCC[C@]32C)cs1
[1]
  activity at 10 µM: 99.6%
[2]
  Activity: 80.6%

## COC(=O)[C@]1(C)CCC[C@]2(C)c3cc(-c4csc(C)n4)c(C(C)C)cc3CC[C@@H]12
[4]
  inhibition: Dose-dependent effect
[1]
  activity at 10 µM: 100%
[5]
  Activity: 12%
[6]
  pIC50: 4.39
[2]
  Activity: 23%
[7]
  pIC50: 5.44 to 5.47
[8]
  Ratio IC50: 11.4

## CCOC(=O)c1nc(-c2cc3c(cc2C(C)C)CC[C@H]2[C@](C)(C(=O)OC)CCC[C@]32C)cs1
[1]
  activity at 10 µM: 73.8%
[2]
  Activity: 48.7%

## CCCCCCCCCC[C@@H]1C(=O)O[C@H]1CCc1ccc(OC)c(OC)c1 [PALMOSTATIN B]
[9]
  Activity: Active
[10]
  Activity: Active
[6]
  pIC50: 7.24
[3]
  inhibition: Active
[7]
  pIC50: 6.98 to 7.00
[11]
  Ratio IC50: 1.7
[8]
  Ratio IC50: 1.8

## CC(C)c1cc2c(cc1-c1cscn1)[C@@]1(C)CCC[C@@](C)(C(N)=O)[C@@H]1CC2
[1]
  activity at 10 µM: 98.7%
[2]
  Activity: 82.1%

## CCCCCCCCCCCCCC1OC(=O)/C1=C\CCCCC(N)=O (configuration not stated)
[11]
  Ratio IC50: 1.3
